In brackets after ≈: the same amount, converted by molar mass.
Experiments:
Assay type in all cases: functional
Staphylococcus aureus [1] = experiment: Antibacterial activity against kanamycin-resistant Staphylococcus aureus AH337 (SCV-9) harboring -1 frameshift mutation at nucleotide 220 in rplF gene after 18 to 24 hrs by Etest strip assay
In short: (§1)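 SCVs of a Rifr 8325-4 derivative were selected on LA with KAN at 8, 16 or 24 μg/ml for 48 h at 37°C. They were purified at the same KAN level and screened on LA plus FA 1 μg/ml.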

Staphylococcus aureus [2] = experiment: Antibacterial activity against kanamycin-resistant Staphylococcus aureus AH374 (SCV-46) harboring -5 frameshift mutation at nucleotide 236-240 in rplF gene after 18 to 24 hrs by Etest strip assay; in short: as §1
Staphylococcus aureus [3] = experiment: Antibacterial activity against kanamycin-resistant Staphylococcus aureus AH329 (SCV-1) harboring Arg659Cys mutation in fusA gene after 18 to 24 hrs by Etest strip assay; in short: as §1
Staphylococcus aureus [4] = experiment: Antibacterial activity against kanamycin-resistant Staphylococcus aureus AH332 (SCV-4) harboring Ala655Glu mutation in fusA gene after 18 to 24 hrs by Etest strip assay; in short: as §1
Staphylococcus aureus [5] = experiment: Antibacterial activity against kanamycin-resistant Staphylococcus aureus AH384 (SCV-56) harboring -1 frameshift mutation at nucleotide 221 in rplF gene after 18 to 24 hrs by Etest strip assay; in short: as §1
Staphylococcus aureus [6] = experiment: Antibacterial activity against kanamycin-resistant Staphylococcus aureus AH364 (SCV-36) harboring Asp434Asn mutation in fusA gene after 18 to 24 hrs by Etest strip assay; in short: as §1
Staphylococcus aureus [7] = experiment: Antibacterial activity against kanamycin-resistant Staphylococcus aureus AH392 (SCV-64) harboring -1 frameshift mutation at nucleotide 383 in rplF gene after 18 to 24 hrs by Etest strip assay
In short: (§2)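 Etest MIC: a single colony was suspended in 0.9% NaCl to 0.5 McFarland and swabbed over Mueller-Hinton agar. The strip was applied and plates were incubated at 37°C for 18 to 24 h until an SCV lawn grew.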

Staphylococcus aureus [8] = experiment: Antibacterial activity against fusidic acid-resistant Staphylococcus aureus AH209 harboring deletion of nucleotide 404-427 in rplF gene after 18 to 24 hrs by Etest strip assay
In short: (§3)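 Mutants of lab strain 8325-4 were selected on LA with FA 2 μg/ml for 48 h at 37°C and purified on selective medium. For the MIC, one colony was suspended in 0.9% NaCl to 0.5 McFarland and swabbed onto Mueller-Hinton agar. An Etest strip was applied and plates were incubated at 37°C for 18–24 h until the lawn was evident.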

Staphylococcus aureus [9] = experiment: Antibacterial activity against kanamycin-resistant Staphylococcus aureus AH378 (SCV-50) harboring -1 frameshift mutation at nucleotide 221 in rplF gene after 18 to 24 hrs by Etest strip assay; in short: as §1
Staphylococcus aureus [10] = experiment: Antibacterial activity against kanamycin-resistant Staphylococcus aureus AH349 (SCV-21) harboring -1 frameshift mutation at nucleotide 404 in rplF gene after 18 to 24 hrs by Etest strip assay; in short: as §1
Staphylococcus aureus [11] = experiment: Antibacterial activity against kanamycin-resistant and fusidic acid-susceptible Staphylococcus aureus AH420 harboring deletion of nucleotide 72-80 in rplF gene after 18 to 24 hrs by Etest strip assay; in short: as §2
Staphylococcus aureus [12] = experiment: Antibacterial activity against kanamycin-resistant Staphylococcus aureus AH346 (SCV-18) harboring -1 frameshift mutation at nucleotide 238 in rplF gene after 18 to 24 hrs by Etest strip assay; in short: as §1
Staphylococcus aureus [13] = experiment: Antibacterial activity against kanamycin-resistant Staphylococcus aureus AH369 (SCV-41) harboring Gln115Leu mutation in fusA gene after 18 to 24 hrs by Etest strip assay; in short: as §1
Staphylococcus aureus [14] = experiment: Antibacterial activity against fusidic acid-resistant Staphylococcus aureus AH187 harboring His457Tyr mutation in fusA gene after 18 to 24 hrs by Etest strip assay; in short: as §3
Staphylococcus aureus [15] = experiment: Antibacterial activity against kanamycin-resistant Staphylococcus aureus AH358 (SCV-30) harboring -1 frameshift mutation at nucleotide 423 in rplF gene after 18 to 24 hrs by Etest strip assay; in short: as §1
Staphylococcus aureus [16] = experiment: Antibacterial activity against kanamycin-resistant and fusidic acid-susceptible Staphylococcus aureus AH294 harboring Gly628Val mutation in fusA gene after 18 to 24 hrs by Etest strip assay; in short: as §2
Staphylococcus aureus [17] = experiment: Antibacterial activity against fusidic acid-resistant Staphylococcus aureus AH196 harboring Pro406Leu mutation in fusA gene after 18 to 24 hrs by Etest strip assay; in short: as §3
Staphylococcus aureus [18] = experiment: Antibacterial activity against kanamycin-resistant Staphylococcus aureus AH351 (SCV-23) harboring -4 frameshift mutation at nucleotide 45-48 in rplF gene after 18 to 24 hrs by Etest strip assay; in short: as §1
Staphylococcus aureus [19] = experiment: Antibacterial activity against kanamycin-resistant Staphylococcus aureus AH330 (SCV-2) harboring -1 frameshift mutation at nucleotide 423 in rplF gene after 18 to 24 hrs by Etest strip assay; in short: as §1
Staphylococcus aureus [20] = experiment: Antibacterial activity against kanamycin-resistant Staphylococcus aureus AH357 (SCV-29) harboring TAA stop codon at nucleotide 301 in rplF gene after 18 to 24 hrs by Etest strip assay; in short: as §1
Staphylococcus aureus [21] = experiment: Antibacterial activity against kanamycin-resistant Staphylococcus aureus AH331 (SCV-3) harboring Arg659His mutation in fusA gene after 18 to 24 hrs by Etest strip assay; in short: as §1
Staphylococcus aureus [22] = experiment: Ratio of MIC for kanamycin-resistant Staphylococcus aureus harboring mutations in FusE gene to MIC for wild type kanamycin-susceptible Staphylococcus aureus AH001
Staphylococcus aureus [23] = experiment: Antibacterial activity against kanamycin-resistant Staphylococcus aureus AH379 (SCV-51) harboring TAA stop codon at nucleotide 418 in rplF but gene after 18 to 24 hrs by Etest strip assay; in short: as §1
Staphylococcus aureus [24] = experiment: Antibacterial activity against kanamycin-resistant and fusidic acid-susceptible wild type Staphylococcus aureus 8325-4 […] after 18 to 24 hrs by Etest strip assay; in short: as §2
Staphylococcus aureus [25] = experiment: Antibacterial activity against kanamycin-resistant and fusidic acid-susceptible Staphylococcus aureus AH421 harboring Pro404Arg mutation in fusA gene after 18 to 24 hrs by Etest strip assay; in short: as §2
Staphylococcus aureus [26] = experiment: Antibacterial activity against fusidic acid-resistant Staphylococcus aureus AH188 harboring Gly664Ser mutation in fusA gene after 18 to 24 hrs by Etest strip assay; in short: as §3
Staphylococcus aureus [27] = experiment: Antibacterial activity against kanamycin-resistant Staphylococcus aureus AH367 (SCV-39) harboring Gly664Ser mutation in fusA gene after 18 to 24 hrs by Etest strip assay; in short: as §1
Staphylococcus aureus [28] = experiment: Antibacterial activity against kanamycin-resistant and fusidic acid-susceptible Staphylococcus aureus AH288 harboring Gly617Asp mutation in fusA gene after 18 to 24 hrs by Etest strip assay; in short: as §2
Staphylococcus aureus [29] = experiment: Antibacterial activity against kanamycin-resistant Staphylococcus aureus AH390 (SCV-62) harboring +1 frameshift mutation at nucleotide 84 in rplF gene after 18 to 24 hrs by Etest strip assay; in short: as §1
Staphylococcus aureus [30] = experiment: Antibacterial activity against kanamycin-resistant Staphylococcus aureus AH380 (SCV-52) harboring -1 frameshift mutation at nucleotide 158 in rplF gene after 18 to 24 hrs by Etest strip assay; in short: as §1
Staphylococcus aureus [31] = experiment: Antibacterial activity against kanamycin-resistant and fusidic acid-susceptible Staphylococcus aureus AH290 harboring duplication mutation at nucleotide 202-293 in rplF gene after 18 to 24 hrs by Etest strip assay; in short: as §2
Staphylococcus aureus [32] = experiment: Antibacterial activity against kanamycin-resistant and fusidic acid-susceptible Staphylococcus aureus AH298 harboring Gly664Val mutation in fusA gene after 18 to 24 hrs by Etest strip assay; in short: as §2

SMILES	MIC (Staphylococcus aureus [1])	MIC (Staphylococcus aureus [2])	MIC (Staphylococcus aureus [3])	MIC (Staphylococcus aureus [4])	MIC (Staphylococcus aureus [5])	MIC (Staphylococcus aureus [6])	MIC (Staphylococcus aureus [7])	MIC (Staphylococcus aureus [8])	MIC (Staphylococcus aureus [9])	MIC (Staphylococcus aureus [10])	MIC (Staphylococcus aureus [11])	MIC (Staphylococcus aureus [12])	MIC (Staphylococcus aureus [13])	MIC (Staphylococcus aureus [14])	MIC (Staphylococcus aureus [15])	MIC (Staphylococcus aureus [16])	MIC (Staphylococcus aureus [17])	MIC (Staphylococcus aureus [18])	MIC (Staphylococcus aureus [19])	MIC (Staphylococcus aureus [20])	also measured
CC(=O)O[C@H]1C[C@@]2(C)[C@@H](C[C@@H](O)[C@H]3[C@@]4(C)CC[C@@H](O)[C@@H](C)[C@@H]4CC[C@@]32C)/C1=C(\CCC=C(C)C)C(=O)O [FUSIDIC ACID]	12 µg/mL	8 µg/mL	12 µg/mL (≈ 23.2 µM)	12 µg/mL (≈ 23.2 µM)	24 µg/mL	256 µg/mL (≈ 495 µM)	4 µg/mL	4 µg/mL (≈ 7.74 µM)	8 µg/mL	4 µg/mL	12 µg/mL (≈ 23.2 µM)	8 µg/mL	48 µg/mL (≈ 92.9 µM)	96 µg/mL (≈ 186 µM)	12 µg/mL	2 µg/mL (≈ 3.87 µM)	6 µg/mL (≈ 11.6 µM)	16 µg/mL	12 µg/mL	12 µg/mL (≈ 23.2 µM)	MIC (Staphylococcus aureus [21]): 8 µg/mL (≈ 15.5 µM); fold change (FC) (Staphylococcus aureus [22]): 32; MIC (Staphylococcus aureus [23]): 6 µg/mL (≈ 11.6 µM); MIC (Staphylococcus aureus [24]): 0.047 µg/mL (≈ 0.091 µM); MIC (Staphylococcus aureus [25]): 3 µg/mL (≈ 5.81 µM); MIC (Staphylococcus aureus [26]): 4 µg/mL (≈ 7.74 µM); MIC (Staphylococcus aureus [27]): 12 µg/mL (≈ 23.2 µM); MIC (Staphylococcus aureus [28]): 6 µg/mL (≈ 11.6 µM); MIC (Staphylococcus aureus [29]): 16 µg/mL; MIC (Staphylococcus aureus [30]): 6 µg/mL; MIC (Staphylococcus aureus [31]): 8 µg/mL (≈ 15.5 µM); MIC (Staphylococcus aureus [32]): 6 µg/mL (≈ 11.6 µM)
NC[C@H]1O[C@H](O[C@H]2[C@H](O)[C@@H](O[C@H]3O[C@H](CO)[C@@H](O)[C@H](N)[C@H]3O)[C@H](N)C[C@@H]2N)[C@H](O)[C@@H](O)[C@@H]1O [KANAMYCIN]	96 µg/mL	32 µg/mL	12 µg/mL (≈ 24.8 µM)	12 µg/mL (≈ 24.8 µM)	128 µg/mL	8 µg/mL (≈ 16.5 µM)	12 µg/mL	8 µg/mL (≈ 16.5 µM)	16 µg/mL	16 µg/mL	256 µg/mL (≈ 528 µM)	8 µg/mL	6 µg/mL (≈ 12.4 µM)	3 µg/mL (≈ 6.19 µM)	48 µg/mL	16 µg/mL (≈ 33 µM)	3 µg/mL (≈ 6.19 µM)	64 µg/mL	128 µg/mL	96 µg/mL (≈ 198 µM)	MIC (Staphylococcus aureus [21]): 16 µg/mL (≈ 33 µM); fold change (FC) (Staphylococcus aureus [22]): 3; MIC (Staphylococcus aureus [23]): 12 µg/mL (≈ 24.8 µM); MIC (Staphylococcus aureus [24]): 2 µg/mL (≈ 4.13 µM); MIC (Staphylococcus aureus [25]): 8 µg/mL (≈ 16.5 µM); MIC (Staphylococcus aureus [26]): 24 µg/mL (≈ 49.5 µM); MIC (Staphylococcus aureus [27]): 12 µg/mL (≈ 24.8 µM); MIC (Staphylococcus aureus [28]): 16 µg/mL (≈ 33 µM); MIC (Staphylococcus aureus [29]): 256 µg/mL; MIC (Staphylococcus aureus [30]): 4 µg/mL; MIC (Staphylococcus aureus [31]): 256 µg/mL (≈ 528 µM); MIC (Staphylococcus aureus [32]): 32 µg/mL (≈ 66 µM)
CN[C@@H]1[C@H](O[C@H]2[C@H](O[C@H]3[C@H](O)[C@@H](O)[C@H](N=C(N)N)[C@@H](O)[C@@H]3N=C(N)N)O[C@@H](C)[C@]2(O)C=O)O[C@@H](CO)[C@H](O)[C@H]1O [STREPTOMYCIN]	256 µg/mL	96 µg/mL	24 µg/mL (≈ 41.3 µM)	12 µg/mL (≈ 20.6 µM)	256 µg/mL	24 µg/mL (≈ 41.3 µM)	16 µg/mL	16 µg/mL (≈ 27.5 µM)	256 µg/mL	64 µg/mL	256 µg/mL (≈ 440 µM)	24 µg/mL	12 µg/mL (≈ 20.6 µM)	6 µg/mL (≈ 10.3 µM)	64 µg/mL	8 µg/mL (≈ 13.8 µM)	8 µg/mL (≈ 13.8 µM)	256 µg/mL	96 µg/mL	256 µg/mL (≈ 440 µM)	MIC (Staphylococcus aureus [21]): 24 µg/mL (≈ 41.3 µM); fold change (FC) (Staphylococcus aureus [22]): 3; MIC (Staphylococcus aureus [23]): 16 µg/mL (≈ 27.5 µM); MIC (Staphylococcus aureus [24]): 6 µg/mL (≈ 10.3 µM); MIC (Staphylococcus aureus [25]): 12 µg/mL (≈ 20.6 µM); MIC (Staphylococcus aureus [26]): 16 µg/mL (≈ 27.5 µM); MIC (Staphylococcus aureus [27]): 16 µg/mL (≈ 27.5 µM); MIC (Staphylococcus aureus [28]): 32 µg/mL (≈ 55 µM); MIC (Staphylococcus aureus [29]): 64 µg/mL; MIC (Staphylococcus aureus [30]): 24 µg/mL; MIC (Staphylococcus aureus [31]): 64 µg/mL (≈ 110 µM); MIC (Staphylococcus aureus [32]): 6 µg/mL (≈ 10.3 µM)
